Measurements from ChEMBL document CHEMBL4428057, “Discovery, Synthesis, and Evaluation of 2,4-Diaminoquinazolines as a Novel Class of Pancreatic β-Cell-Protective Agents against Endoplasmic Reticulum (ER) Stress” (J Med Chem, 2016).
Calls of active or inactive are those of the source. No cut-off for these calls is given here.

Key:
Rattus norvegicus = species: Rattus norvegicus; assay: Inhibition of IRE1alpha in rat INS-1 cells assessed as suppression of tunicamycin induced spliced XBP1 mRNA levels in at 20 uM after 4 to 24 hrs by agarose gel electrophoresis based RT-PCR method; format: cell-based
Method in brief: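 Total XBP1 mRNA amplified by RT-PCR from INS-1 cells treated with Tm 0.1 µg/mL ± compound 20 µM or DMSO for the indicated times. Unspliced and spliced forms resolved on agarose gel; cyclophilin A as internal control. Representative of 3 independent experiments.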

INS1 [1] = assay: Reversal of tunicamycin-induced suppression of INS1 mRNA levels in rat INS-1 cells at 20 uM after 24 hrs by qRT-PCR method; format: functional, cell-based
Method in brief: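 INS-1 cells (4×10^5/well, 6-well plates) given Tm 0.1 µg/mL ± compound 20 µM or DMSO for 24 h. INS1, INS2, PDX1 and MafA mRNA measured by qRT-PCR with rat primers. Means of 3 replicate wells, representative of 3 independent experiments; SD.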

Pancreatic beta cell = assay: Suppression of tunicamycin impaired glucose-stimulated insulin secretion in human Beta cells at 10 to 20 uM preincubated for 48 hrs followed by glucose addition for 1 hr by ELISA; format: functional, cell-based
Method in brief: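 Human islets (50 of equal size) in 96-well plates given Tm 1 µg/mL plus compound for 48 h, preincubated 1 h in KRBH (pH 7.4) with 2.5 mM glucose, then stimulated 1 h with 2.5 or 20 mM glucose. Secreted insulin by human insulin ELISA, normalized to total protein by Bradford.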

INS1 [2] = assay: Protection against tunicamycin induced endoplasmic reticulum stress in rat INS-1 cells assessed as increase in cell viability after 3 days by CellTiter-Glo assay relative to control; format: functional
Method in brief: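 INS-1 cells at 3×10^3/well (384-well) co-treated with Tm 0.1 µg/mL and compound for 72 h; CellTiter-Glo ATP luminescence. Activity is % rescue, with Tm alone = 0% and DMSO without Tm = 100%. EC50 from ten 2-fold serial dilutions by curve fit; triplicate.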

Beta-TC6 = assay: Protection against tunicamycin induced endoplasmic reticulum stress in mouse BetaTC6 cells assessed as increase in cell viability after 72 hrs by CellTiter-Glo assay; format: functional, cell-based
Method in brief: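 βTC6 cells (DMEM, 15% FBS) seeded at 3×10^3/well in 384-well plates with Tm 0.25 µg/mL ± compound or DMSO for 72 h. Viability by CellTiter-Glo (ATP luminescence) or MTT: 3 h with reagent at 37 °C, then 4 h with crystal-dissolving solution, absorbance at 570 nm. 3 replicate wells, 3 experiments.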

## COc1ccc(CNc2nc(N3CCCCC3CO)nc3ccccc23)cc1 (racemic)
Rattus norvegicus
  inhibition: Active
INS1 [1]
  Activity: Active
Pancreatic beta cell
  Activity: Active
INS1 [2]
  %max: 80.4%
Beta-TC6
  Activity: Dose-dependent effect
